A selection: hits, their analogues and other compounds. The true share with any hit is near 3.3%.
TCR CD3 inh: inhibitors of human TCR-CD3 interaction. inhibition, % at 9.4 µM. AID 651800. TAMRA-labeled TCR probe fluorescence, biochemical. 360,000 compounds, 0.37% hits; in the data active = inhibition above about 19%;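 note: recombinant mutant TCR 2C K166C tagged with TAMRA read by polarization; 0% = receptor in buffer alone and 100% = receptor with positive control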
SIAE inh: human SIAE inhibition, primary screen | AID 1053197 | inhibition, % at 9.66 µM | SIAE FP-Rh probe binding, fluorescence polarization | 370,000 compounds, 0.69% hits | Q9HAT2;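 active = inhibition above a cutoff: mean of compounds within the control limits plus 3 SD of those, cut at about 17% in these data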;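 note: 0% = plate median of compound wells and 100% = probe without SIAE protein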
Target sequence (Q9HAT2 whole entry, looked up): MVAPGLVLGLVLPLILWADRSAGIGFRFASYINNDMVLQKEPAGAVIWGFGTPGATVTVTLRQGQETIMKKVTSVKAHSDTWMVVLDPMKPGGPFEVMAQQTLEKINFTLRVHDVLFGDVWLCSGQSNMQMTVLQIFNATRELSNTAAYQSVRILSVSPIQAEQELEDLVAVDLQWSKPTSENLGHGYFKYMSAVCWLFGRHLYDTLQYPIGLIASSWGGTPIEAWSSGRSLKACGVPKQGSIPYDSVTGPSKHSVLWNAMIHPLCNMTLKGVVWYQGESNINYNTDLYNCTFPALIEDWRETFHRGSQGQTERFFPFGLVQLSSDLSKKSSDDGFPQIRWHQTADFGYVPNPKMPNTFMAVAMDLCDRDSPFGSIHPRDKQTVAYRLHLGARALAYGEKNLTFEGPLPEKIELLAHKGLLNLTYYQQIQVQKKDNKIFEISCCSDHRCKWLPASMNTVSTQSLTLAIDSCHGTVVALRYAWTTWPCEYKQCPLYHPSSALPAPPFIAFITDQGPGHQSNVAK
PRMT1 FP inh: blocks human protein arginine methyltransferase 1 | Q99873 | recombinant PRMT1, activity-based probe fluorescence polarization | inhibition, % at 2.79 µM | 370,000 compounds, 1.3% hits;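 active = inhibition above about 21% made by adding two undisclosed values, limit read from the data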
mABHD4 FP: inhibits mouse alpha/beta hydrolase domain 4 | Q8VD66 | purified mABHD4, FP-Rh probe fluorescence polarization | inhibition, % at 8.92 µM | 370,000 compounds, 0.54% hits;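 active = inhibition exceeding the mean over every tested compound plus 3 SD, cut at about 30% in these data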;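 note: 0% = plate median of compound wells and 100% = S159A mutant with DMSO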
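Test system: mouse ABHD4 enzyme, wild type. Reagent: FP-Rh fluorescent activity-based probe, added after compound pre-incubation. Timing: pre-incubation 45 min, probe exposure 60 min, at 25 °C. Technique: FP readout, ex 525 nm / em 598 nm. Benchmarks: high control S159A mutant with DMSO, low control median of compound wells.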
rCAG RNA binder: binds r(CAG) RNA repeats. r(CAG) RNA repeat, TO-PRO-1 dye displacement fluorescence. inhibition, % at 3 µM. 370,000 compounds, 1.3% hits;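 active = inhibition above the plate cutoff, the mean of all test compounds on that plate plus 3 SD, cut at about 35% in these data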;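 note: 0% = DMSO alone and 100% = 100 µM mitoxantrone as full dye displacement; higher means more dye released from RNA so lower well fluorescence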
SIAE confirm: human SIAE inhibition, confirmation | shares compounds with SIAE inh | SIAE FP-Rh activity-based probe, fluorescence polarization | inhibition, % at 9.66 µM | 2,300 compounds, 13% hits | AID 1117263;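 active = mean inhibition of the replicates above the hit cutoff set in the primary screen, cut at about 17% in these data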;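 note: 0% = SIAE with DMSO and probe and 100% = probe without SIAE; inhibitors lower polarization as more probe stays unbound to SIAE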
Numbers without * were called inactive; / = no result shown; + = active, no number.

SMILES	TCR CD3 inh	SIAE inh	PRMT1 FP inh	mABHD4 FP	rCAG RNA binder	SIAE confirm
CC1(OC(=O)CCc2ccccc2)C(=O)C=C2C=C(c3ccc(C#N)cc3)N(Cc3ccccc3)C=C2C1=O (stereo unspecified)	-7.5	6.5	2.4	9.9	16.6	/
Cn1c(=O)cc(OCC(=O)N2CCN(c3ccccc3Cl)CC2)c2ccccc21	/	7.6	-1.1	5.5	1.1	/
CC(C)Nc1nc(NCCOc2ccccc2Cl)c2sc(-c3ccccc3)cc2n1	1.7	19.3*	-3.9	25.7	7.8	19.8*
Cc1cc(Br)cn2c(Cc3ccccc3)c(-c3ccc(Cl)cc3)nc12	1.2	2.9	-0.9	-9.9	10.5	/
COc1ccc(N2C(=O)C(=O)/C(=C(/O)c3ccc(C)cc3)C2c2cccnc2)cc1 (stereo unspecified)	1.4	21.2*	-2.8	6.9	-0.5	3.5
COc1cc2ncnc(NCCCN3CCOCC3)c2cc1OC	-2.8	38.2*	-8.2	-1.2	-1.4	1.5
Cn1c(=O)c2c(-c3ccccc3)n(-c3cccc(O)c3)cc2n(C)c1=O	-4.2	5.5	16.4	19.7	8.3	/
COc1ccc(-n2c(SCC(=O)Nc3ccccc3)nc(O)cc2=O)cc1	-4.3	-19.2	4.9	-1.5	22.9	/
COc1ccc(CN2C(=O)C(CC(C)C)Nc3ncnc(N4CCN(c5ccccn5)CC4)c32)cc1 (stereo unspecified)	-3.5	18.1*	-0.7	-6.8	-0.4	0.2
Cc1ccc2cccc(N)c2n1	9.9	32.1*	-0.1	5.1	-2.4	5.2
CN(C)S(=O)(=O)c1ccc(SCC(=O)N2CC(=O)Nc3ccccc32)nc1	-4.2	17.4*	1.3	2.1	0.2	-3.5
O=C(Nc1ccc(F)cc1)C1CC(=O)N(Cc2ccco2)C1 (stereo unspecified)	8.5	8.6	-1.4	3.3	1.2	/
O=C(Nc1cc(S(=O)(=O)N2CCOCC2)ccc1N1CCCCC1)c1cc(-c2ccccn2)nc2ccccc12	-3.4	18.4*	11.0	-0.7	0.5	8.6
CN(C)c1ccc(C(=O)NC2CCCCN(Cc3ccc(Cl)cc3)C2=O)cc1 (stereo unspecified)	/	0.4	-3.2	4.5	2.4	/
O=c1c(Cc2c(F)cccc2Cl)c(O)ccn1CCc1c[nH]c2ccccc12	-2.0	23.1*	-0.3	3.0	1.1	5.1
COC(=O)[C@]12CCCCC=C1N(CCC1=CCCCC1)C(=O)[C@H](CC(=O)NCCc1ccccc1OC)C2	3.2	-7.3	-0.6	-4.7	4.6	/
CC(=O)Nc1ccc(NC(=O)c2ccc(NS(=O)(=O)c3cc(C(C)(C)C)cc(C)c3C)cc2)cc1	6.3	-75.9	-3.0	-12.4	-10.7	/
O=C(Nc1nc(-c2ccccc2)cs1)c1cccc([N+](=O)[O-])c1	6.9	18.9*	-1.7	-16.7	9.2	-65.4
O=Nc1c(O)[nH]c2ccc(Cl)c(Cl)c12	3.7	63.0*	-2.2	7.7	7.6	42.5*
CC(C)=CCC(C)(C)CNC(=O)NC1CCCCC1	2.2	20.1*	0.9	-1.8	-5.1	-3.9
Cc1cc(C)nc(SCC(=O)NN=Cc2ccc(C)o2)n1	-6.2	18.3*	3.2	8.1	3.1	6.0
C/C(=N\NC(=O)c1cc([N+](=O)[O-])cc([N+](=O)[O-])c1)c1ccco1	0.1	17.9*	1.1	4.8	3.7	3.9
COc1ccc(/C=C/C(=O)NC(=S)NNC(=O)c2cccnc2)cc1	16.8	20.9*	-2.3	11.4	9.9	0.7
CCOc1cc(/C=N/NC(=O)c2cccc([N+](=O)[O-])c2)ccc1OS(=O)(=O)c1ccccc1	17.8	21.9*	1.9	14.7	14.1	-7.7
CCCCCCCCN1CN2Cc3cc(OC)ccc3C2CS1(=O)=O (stereo unspecified)	/	-6.0	-1.4	-8.4	1.0	/
SMILES	TCR CD3 inh	SIAE inh	PRMT1 FP inh	mABHD4 FP	rCAG RNA binder	SIAE confirm
COc1cccc(S(=O)(=O)Nc2ccc(C(=O)NCc3ccco3)cc2)c1	5.8	4.8	1.4	-13.0	8.8	/
CC(=O)NN1C(=O)/C(=C\c2ccc(C)cc2)SC1=S	-3.3	2.1	2.9	1.7	1.0	/
COc1cc2cc(C(=O)N/N=C/c3ccccc3Cl)[nH]c2cc1OC	2.4	26.7*	-3.3	15.7	1.8	4.7
CCc1nc2ccc(C(=O)NCCc3ccccn3)cn2c1N(C)Cc1ccc(N(C)C)cc1	-2.4	23.4*	2.2	3.1	-2.2	3.5
Cc1c(-n2c(O)c(C3=c4ccccc4=NC3=O)sc2=O)c(=O)n(-c2ccccc2)n1C	4.2	5.0	3.0	6.8	-0.9	/
S=C(Nc1ccc(Cl)cc1)N1CCN(Cc2ccccc2)CC1	-5.8	18.1*	1.2	-1.7	-3.8	6.2
O=C(CN1CCCCCC1)Nc1ccc(F)c(F)c1F	-6.8	-0.8	2.3	-5.5	3.4	/
Cc1ccc(C(=O)N/C(=C/c2ccc(Cl)cc2)C(=O)NCC2CCCO2)cc1 (stereo unspecified)	-2.2	29.4*	-3.4	1.1	-2.3	-4.0
O=C(O)c1ccc(NC(=O)c2cn(-c3ccccc3)nc2-c2ccc(F)cc2)cc1	10.5	-17.9	0.6	-52.1	30.4	/
FC(F)(F)C(F)(F)c1nnc2ccc(-n3ccnc3)nn12	8.1	17.1*	-0.7	8.0	0.7	2.6
O=c1[nH]c2ccccc2nc1/C=C(\O)C(F)F	4.8	-6.5	-0.9	1.6	0.6	/
COc1ccc(Nc2cc(C)nc3ccc(OC)cc23)cc1	4.3	19.4*	-0.9	3.2	9.1	4.7
O=C(N/N=C/c1cc(Br)c(Br)o1)c1ccc2c(c1)OCCO2	9.1	6.9	8.9	5.6	26.8	/
CN(C)c1ccc(CNc2ccc3c(c2)ncn3C(C)(C)C)cc1	3.1	18.5*	-3.3	2.6	-6.7	3.4
CCCCc1ccc(NC(=S)Nc2ccc(Nc3ccc(OC)cc3)cc2)cc1	-5.1	26.9*	10.3	24.8	6.6	12.9
Cc1ccc2cc(CN(CCCN3CCOCC3)C(c3nnnn3Cc3ccco3)C(C)C)c(=O)[nH]c2c1C (stereo unspecified)	4.5	4.5	8.7	8.0	-1.2	/
Cc1nc2ccc(NS(=O)(=O)c3ccc(F)cc3F)cc2s1	-5.0	4.1	-2.2	1.1	9.3	/
COc1ccccc1CNc1nc(NC(C)C)nc2cc(-c3ccccc3)sc12	1.8	22.2*	-4.4	22.4	1.5	27.9*
COc1ccc(CNC(=S)OC2CCC23CCC(c2ccccc2)CC3)cc1 (stereo unspecified)	/	-4.5	-1.3	-14.5	1.4	/
CC(C)=CCC[C@@]1(C(=O)O)[C@H]2CC=C(CO)[C@@H]1CC/C(C)=C/CC/C(C)=C/C2	/	-1.9	2.1	-11.7	6.5	/
COc1ccccc1NC(=O)C1=C(C)Nc2nc(-c3cccs3)nn2C1c1cccnc1 (stereo unspecified)	-4.2	18.0*	4.4	-1.4	0.1	0.4
CC(C)(C)OC(=O)n1cc(-c2ccccc2)c2c(-c3ccccc3)c(O)ccc21	/	4.9	-4.1	9.8	4.8	/

High-throughput results: PubChem, The Scripps Research Institute Molecular Screening Center
